The record followed here is ChEMBL document CHEMBL2203019, “Cytotoxic cyclic depsipeptides from the Australian marine sponge Neamphius huxleyi” (J Nat Prod, 2012).

Structures are written as SMILES. Structures can show the parent of a compound that is named as a salt. Activity calls are given as the source filed them. The calls are words filed in the database; no cut-off is given here.

For one assay, the system named is HeLa. Kind of assay: Cytotoxicity against human HeLa cells after 72 hrs by alamar blue assay. It is filed as functional, cell-based. In outline: (§1)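 Cells were grown in RPMI with 10% FBS and penicillin/streptomycin (37 °C, 5% CO2). Plates held 1000 cells/well and were left overnight to adhere. Compounds were given for 72 h over 10 concentrations from 100 μM to 3 nM final, with 1% DMSO. Viability was read with Alamar blue at 10% final for 24 h (fluorescence ex 535/em 590 nm). Each concentration was run in triplicate. IC50 was fitted by nonlinear regression, as mean ± SD of two experiments. Vincristine served as positive control.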

A further assay concerns NFF. Kind of assay: Cytotoxicity against human NFF cells after 72 hrs by alamar blue assay. The format is cell-based. In outline: (§2)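 Cells were kept in DMEM with 10% FBS and penicillin/streptomycin at 37 °C and 5% CO2. 1000 cells/well adhered overnight, then were exposed for 72 h to a 10-point series from 100 μM to 3 nM final (1% DMSO). Alamar blue was added to 10% final for 24 h, and fluorescence was read at ex 535/em 590 nm. Triplicates were run. IC50 came from nonlinear regression, as mean ± SD of two independent experiments. Vincristine was the positive control.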

Assay [1] is described as follows: Cytotoxicity against human HEK cells after 72 hrs by alamar blue assay. The format is cell-based. The conditions noted are these: HEK293, 72 h. The essentials: as §2
On the technique in general: The colour change of resazurin is a common sign of viable cells or microbes.

Another assay has as its system PC-3. Kind of assay: Cytotoxicity against human PC3 cells after 72 hrs by alamar blue assay. It is filed as functional, cell-based. The conditions noted are these: PC-3, 72 h. The essentials:
as §1

For assay [2], the system named is A549. Kind of assay: Cytotoxicity against human A549 cells after 72 hrs by alamar blue assay. The format is functional, cell-based. The conditions noted are these: A549, 72 h. In outline: as §2
In a further assay the test system is LNCaP. Kind of assay: Cytotoxicity against human LNCAP cells after 72 hrs by alamar blue assay. It is filed as functional, cell-based. In outline: as §1
Assay [3] relates to A549. The assay is described as follows: Cytotoxicity against human A549 cells assessed as cell index at 100 nM after 72 hrs by alamar blue assay. The conditions noted are these: in the assay text read “xCelligence impedance assay” for “alamar blue assay”. The format is functional, cell-based. The essentials: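 Real-time impedance (cell index) was recorded on an xCelligence system. A549 cells were seeded at 4000/well, settled 30 min at room temperature, then recorded at 37 °C, 5% CO2. Next day, half the medium was swapped for medium holding 2× compound. Vehicle was 1% DMSO. Runs were in triplicate, in two independent experiments. Readings were taken every minute for 2 h, then hourly to 72 h.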

Assay [4] has as its system A549. The assay is described as follows: Cytotoxicity against human A549 cells assessed as cell proliferation at 100 nM after 48 hrs by confocal microscopic analysis.

Broadly, the IC50 is the midpoint of a concentration-inhibition curve. Low readings indicate inhibition by little substance, high ones a need for much substance. Consider `CO[C@H](c1ccc(O)cc1)[C@H]1NC(=O)[C@H](CCC(N)=O)N(C)C(=O)[C@H](CC(C)C)NC(=O)[C@@H](CCCNC(=N)N)NC(=O)[C@@H]([C@H](C)O)NC(=O)[C@H](NC(=O)C(NC(=O)[C@H](O)[C@H](O)[C@H](CCCNC(=N)N)NC(=O)[C@H](CC(N)=O)NC(=O)[C@H](C)[C@H](O)[C@H](C)CC(C)C)C(C)C(C)C(N)=O)[C@@H](C)OC(=O)[C@@H]2CCCCN2C1=O` (relative stereo), for which the IC50 with HeLa came out at 110 nM; in the assay on NFF, 370 nM; in assay [1], 200 nM; with PC-3 it was 170 nM; in the assay with A549 [2], 130 nM; with LNCaP, 230 nM.
Take `CC[C@]1(O)C[C@H]2CN(CCc3c([nH]c4ccccc34)[C@@](C(=O)OC)(c3cc4c(cc3OC)N(C=O)[C@H]3[C@@](O)(C(=O)OC)[C@H](OC(C)=O)[C@]5(CC)C=CCN6CC[C@]43[C@@H]65)C2)C1` [VINCRISTINE SULFATE]: the IC50 in the assay with HeLa came out at 36 nM; in the assay on NFF it was 17 nM; in assay [1] it was 31 nM; in the assay with PC-3 it was 15 nM; in the assay with A549 [2], 20 nM; with LNCaP, 6.1 nM.
Regarding `CO[C@H](c1ccc(O)cc1)[C@H]1NC(=O)[C@H](CCC(=O)O)N(C)C(=O)[C@H](CC(C)C)NC(=O)[C@@H](CCCNC(=N)N)NC(=O)[C@@H]([C@H](C)O)NC(=O)[C@H](NC(=O)C(NC(=O)[C@H](O)[C@H](O)[C@H](CCCNC(=N)N)NC(=O)[C@H](CC(N)=O)NC(=O)[C@H](C)[C@H](O)[C@H](C)CC(C)C)C(C)C(C)C(N)=O)[C@@H](C)OC(=O)[C@@H]2CCCCN2C1=O` (relative stereo), the IC50 worked out at 170 nM in the assay with HeLa; 260 nM with NFF; 160 nM in assay [1]; 110 nM with PC-3; 131 nM in the assay on A549 [2]; 190 nM with LNCaP.
For `CCC(C)C[C@@H](C)[C@@H](O)[C@@H](C)C(=O)N[C@@H](CC(N)=O)C(=O)N[C@@H](CCCNC(=N)N)[C@@H](O)[C@@H](O)C(=O)NC(C(=O)N[C@H]1C(=O)N[C@H]([C@H](C)O)C(=O)N[C@H](CCCNC(=N)N)C(=O)N[C@@H](CC(C)C)C(=O)N(C)[C@@H](CCC(N)=O)C(=O)N[C@H]([C@H](OC)c2ccc(O)cc2)C(=O)N2CCCC[C@H]2C(=O)O[C@@H]1C)C(C)C(C)C(N)=O` (relative stereo), the IC50 in the assay on HeLa is 210 nM; in the assay on NFF, 150 nM; in assay [1] it was 88 nM; in the assay on PC-3 it was 130 nM; with A549 [2] it was 91 nM; in the assay with LNCaP it was 110 nM. Further, the result in the assay with A549 [3] and in the assay on A549 [4] was inactive.
